“And” between values parts separate entries of the source, which are not always exact repeats. Identical values can stand only once. “Also recorded” adds a separate entry of the source.
Key:
phospho‐AKT = settings: read-out: calculated in vitro IC90 for phospho‐AKT inhibition; measure of PI3K pathway pharmacodynamic activity; ref not given; cited from earlier work
[1] = system: relapsed or refractory follicular lymphoma; test: Investigator-assessed response; format: in vivo, Japanese patients
How it was run: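 Investigator-assessed response by Lugano criteria in the full analysis set (all treated patients). Patients received 10 or 20 mg QD orally for 8 weeks, then the same dose QW. CT, FDG-PET or PET-CT was chosen by subtype, using the same technique as at screening. Scans ran every 8 weeks through week 24, every 12 weeks through week 96, then every 24 weeks until progression.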

[2] = Parsaclisib exposure and patient disposition; format: in vivo, Japanese patients
How it was run: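 Safety population: all enrolled patients given ≥1 dose. Regimen was 10 or 20 mg QD for 8 weeks, then QW, until progression, death, unacceptable toxicity or consent withdrawal. AEs were graded by NCI CTCAE v4.03. Treatment duration (d) = last dose − first dose + 1. QW-period duration (wk) = ceiling[(last dose − first QW dose + 1)/7]. Interruptions and reductions were tallied by dosing period.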

[3] = Dose-limiting toxicity / MTD, 3 + 3 dose escalation and expansion; format: in vivo, Japanese patients
How it was run: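 Oral test compound in Japanese patients: once daily for 8 weeks, then the same dose weekly; starting dose 10 mg QD. Patients were hospitalised for the 28-day DLT period. DLTs were graded by NCI CTCAE v4.03. MTD was one level below the dose with DLT in ≥2 of 6 patients, with 3 added patients to confirm.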

[4] = Plasma pharmacokinetics of parsaclisib, cycle 1 day 15; format: in vivo, Japanese patients; settings: for Vd/F: Vz/F
[5] = 10 mg QD, cycle 1 day 15, n 3, mean ± SD
[6] = 20 mg QD, cycle 1 day 15, n 11, mean ± SD

CCOc1c([C@H](C)n2nc(C)c3c(N)ncnc32)cc(Cl)c(F)c1[C@@H]1CNC(=O)C1 [parsaclisib]
IC90 (phospho‐AKT): 40 nM | BOR, CMR/CR ([1]; FL (n = 9)): 2 (22.2) n (%) | BOR, NMR/SD ([1]; FL (n = 9)): 0 (0.0) n (%) | BOR, PMD/PD ([1]; FL (n = 9)): 0 (0.0) n (%) | BOR, PMR/PR ([1]; FL (n = 9)): 7 (77.8) n (%) | Objective response ([1]; FL (n = 9)): 9 (100.0) n (%) | BOR, Not assessed ([1]; FL (n = 9), no postbaseline response data available): 0 (0.0) n (%) | complete response ([1]; FL, 2 of 9 patients): 22.2% | ORR ([1]; FL, 9 of 9 patients): 100% | observed PFS ([1]; nine responders with FL): 1.9–17.5 months | Patients with dose interruption ([2]; 10 mg QD + 10 mg QW (n = 3)): 2 (66.7) n (%) | Patients with dose reduction ([2]; 10 mg QD + 10 mg QW (n = 3)): 1 (33.3) n (%) | Patients with dose interruption ([2]; 20 mg QD + 20 mg QW (n = 14)): 8 (57.1) n (%) | Patients with dose reduction ([2]; 20 mg QD + 20 mg QW (n = 14)): 4 (28.6) n (%) | patients who discontinued treatment due to AEs / TEAEs ([2]; 2 of 17 patients (varicella zoster infection, pyrexia)): 11.8% | patients requiring a dose reduction ([2]; 5 of 17 patients): 29.4% | patients remaining on study treatment at data cut‐off ([2]; 6 of 17 patients): 35.3% | patients requiring a dose interruption during the treatment period ([2]; 10 of 17 patients): 58.8% | Patients with dose interruption ([2]; Total (N = 17)): 10 (58.8) n (%) | Patients with dose reduction ([2]; Total (N = 17)): 5 (29.4) n (%) | MTD ([3]; 20 mg QD for 8 weeks followed by 20 mg QW): not considered to have exceeded the MTD; also recorded: the criteria for MTD was not exceeded | DLTs during dose expansion ([3]; 20‐mg dose level, QD schedule): grade 3 febrile neutropenia on day 28 and grade 4 neutropenia on day 14 (each in 1 patient); also recorded: two DLTs occurred in one patient each | DLTs during the 28‐day DLT observation period ([3]; dose‐escalation phase, 10‐mg (n = 3) or 20‐mg (n = 3) dose level): No DLTs | Accumulation ratio [4, 5]: 1.4 ± 0.2 (1.4, 17.1) | CLss/F [4, 5]: 1.8 ± 0.6 (1.75, 30.9) L/h | Cmin [4, 5]: 227 ± 83.2 nM and 227 ± 83.2 (215, 36.6) nM | Tmax ([4]; 10 mg QD, cycle 1 day 15, n 3, median (range)): 1.0 (0.5–2.0) h | Accumulation ratio [4, 6]: 1.2 ± 0.1 (1.2, 11.3) | CLss/F [4, 6]: 2.3 ± 0.75 (2.2, 32.9) L/h | Cmin [4, 6]: 303 ± 155 nM and 303 ± 155 (271, 51.0) nM | CLss/F ([4]; Total (10 and 20 mg QD), cycle 1 day 15, n 14, mean ± SD): 2.2 ± 0.7 L/h and 2.2 ± 0.7 (2.1, 32.8) L/h | AUC ([4]; human, plasma, oral, 10 mg): 12.5 µM·h | Cmax ([4]; human, plasma, oral, 10 mg): 1440 ± 502 nM | Tmax ([4]; human, plasma, oral, 10 mg, Tmax, 10 mg QD, cycle 1 day 15, n 3, median (range)): 0.97 h | Vd/F ([4]; human, plasma, oral, 10 mg, 10 mg QD, cycle 1 day 15, n 3, mean ± SD): 31.3 ± 9.8 L | half-life ([4]; human, plasma, oral, 10 mg, t½, 10 mg QD, cycle 1 day 15, n 3, mean ± SD): 12.6 ± 4.6 h | AUC ([4]; human, plasma, oral, 20 mg): 20.5 µM·h | Cmax ([4]; human, plasma, oral, 20 mg): 2630 ± 530 nM | Tmax ([4]; human, plasma, oral, 20 mg, Tmax, 20 mg QD, cycle 1 day 15, n 11, median (range)): 0.55 h | Vd/F ([4]; human, plasma, oral, 20 mg, 20 mg QD, cycle 1 day 15, n 11, mean ± SD): 31.1 ± 10.2 L | half-life ([4]; human, plasma, oral, 20 mg, t½, 20 mg QD, cycle 1 day 15, n 11, mean ± SD): 9.8 ± 2.8 h | half-life ([4]; human, plasma, oral, steady‐state geometric mean t½, overall, dose‐independent): 9.9 h

Reference: publication PMC9128166 (Cancer Science, 2022)
